Experimental data collected from several papers.
Compare with care: the assays were run in different laboratories.
CDK4 with cyclin D3: Cyclin-dependent kinase 4, with cyclin D3 (CDK4, Homo sapiens, UniProt P11802)
CDK4 with cyclin D1: Cyclin-dependent kinase 4, with cyclin D1 (CDK4, Homo sapiens, UniProt P11802)
CDK4: Cyclin-dependent kinase 4 (CDK4, Homo sapiens, UniProt P11802)

Nc1ncc(-c2nc(N3CCOCC3)nc(N3CCOCC3)n2)c(C(F)F)n1
remaining binding (CDK4 with cyclin D3; binding; competition with immobilised ligand; 10 µM): 87%

CC(C)(C)c1cc(C=C(C#N)C#N)cc(Br)c1O
remaining activity (CDK4 with cyclin D1; enzyme activity; inhibitor; 0.5 µM): 115%

Cc1nn(C)cc1-c1nc2c(N3CCN(Cc4ccc(Cl)cc4)CC3)c(Cl)cnc2[nH]1
remaining binding (CDK4 with cyclin D3; binding; competition with immobilised ligand; 1 µM): 74%

N#CC1(c2ccccn2)CCN(Cc2cc(C(=O)O)c(=O)n3ccccc23)CC1
remaining binding (CDK4 with cyclin D3; cell-free assay; competition with immobilised ligand; 1 µM): 82%

CCOC(=O)[C@H]1Cc2c(cc([N+](=O)[O-])cc2[N+](=O)[O-])[C@H](O)[C@]12C(=O)Nc1ccc([N+](=O)[O-])cc12
inhibition (CDK4; cell-free assay; inhibitor; TR-FRET; 1 µM): 37.9%

O=c1[nH]c2ccccc2n1C1CCN(Cc2ccc(-c3[nH]c4cc5ncnc5cc4nc3-c3ccccc3)cc2)CC1
remaining signal (CDK4 with cyclin D3; cell-free assay; 0.5 µM): 99.7%

Cn1cncc1[C@](O)(COc1ccc(C#N)cc1-c1ccc(OC(F)(F)F)cc1)c1ccc(C#N)cc1
remaining binding (CDK4 with cyclin D1; cell-free assay; competition with immobilised ligand; 1 µM): 100%

CCOC(=O)[C@H]1Cc2c(cc([N+](=O)[O-])cc2[N+](=O)[O-])[C@H](O)[C@]12C(=O)Nc1cccc(Br)c12
inhibition (CDK4; cell-free assay; inhibitor; TR-FRET; 1 µM): 29.4%
